These compounds were tested against T1, Substance-K receptor (Homo sapiens, UniProt P21452) (assay: In vitro binding affinity for Tachykinin receptor 2 of human-CHO cells using 125 I-NKA radioligand).
T1 sequence (P21452 whole entry): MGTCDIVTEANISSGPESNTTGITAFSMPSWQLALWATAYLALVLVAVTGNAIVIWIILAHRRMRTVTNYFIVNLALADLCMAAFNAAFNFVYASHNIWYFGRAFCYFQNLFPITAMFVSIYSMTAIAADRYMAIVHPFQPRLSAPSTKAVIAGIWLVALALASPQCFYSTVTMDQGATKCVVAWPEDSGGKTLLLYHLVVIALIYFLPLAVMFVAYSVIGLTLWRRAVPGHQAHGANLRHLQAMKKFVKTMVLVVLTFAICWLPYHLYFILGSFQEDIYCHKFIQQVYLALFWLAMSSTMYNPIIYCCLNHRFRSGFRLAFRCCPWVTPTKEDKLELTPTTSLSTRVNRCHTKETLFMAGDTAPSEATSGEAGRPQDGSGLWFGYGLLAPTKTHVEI
Type: cell-based
In short: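 Whole CHO cells stably expressing recombinant human NK2 receptor (3×10^5 per well) incubated 20 min at room temperature with 0.05 nM [125I]-NKA (2200 Ci/mmol) and a range of test concentrations in 20 mM HEPES pH 7.4 with 2 mM MnSO4 and 6 mM MgCl2. Nonspecific binding defined with 50 nM NKA. Rapid filtration, four ice-cold Tricine washes, scintillation counting; triplicate samples.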

IC50 | Compound
0.0195 µM | CN(C(=O)c1cc(C(F)(F)F)cc(C(F)(F)F)c1)N(CCC(=O)N[C@@H]1CCCCNC1=O)Cc1cc(Br)c(Br)s1
0.066 µM | CN(C(=O)c1cc(C(F)(F)F)cc(C(F)(F)F)c1)[C@@H](/C=C/C(=O)NC1(C(N)=O)CCCCC1)Cc1ccc(Cl)cc1
0.0055 µM | CN(C(=O)c1cc(C(F)(F)F)cc(C(F)(F)F)c1)N(CCC(=O)N[C@@H]1CCCCNC1=O)Cc1ccc(Cl)c(Cl)c1
0.203 µM | CN(C(=O)c1cc(C(F)(F)F)cc(C(F)(F)F)c1)[C@@H](/C=C/C(=O)NC1CCCCCC1)Cc1ccc(Cl)cc1
0.06 µM | CN(C(=O)c1cc(C(F)(F)F)cc(C(F)(F)F)c1)[C@@H](/C=C/C(=O)N[C@@H]1CCCCNC1=O)Cc1ccc2ccccc2c1
0.024 µM | CN(C(=O)c1cc(C(F)(F)F)cc(C(F)(F)F)c1)[C@@H](/C=C/C(=O)N[C@@H]1CCCCNC1=O)Cc1cn(C)c2ccccc12
0.026 µM | CN(C(=O)c1cc(C(F)(F)F)cc(C(F)(F)F)c1)[C@@H](/C=C/C(=O)N[C@@H]1CCCCNC1=O)Cc1cc(Br)c(Br)s1
0.055 µM | CN(C(=O)c1cc(C(F)(F)F)cc(C(F)(F)F)c1)N(CCC(=O)N[C@@H]1CCCCNC1=O)Cc1ccc2ccccc2c1
0.017 µM | CN(C(=O)c1cc(C(F)(F)F)cc(C(F)(F)F)c1)[C@@H](/C=C/C(=O)N[C@@H]1CCCCNC1=O)Cc1cc(Cl)c(Cl)s1
0.0055 µM | CN(C(=O)c1cc(C(F)(F)F)cc(C(F)(F)F)c1)[C@@H](/C=C/C(=O)N[C@@H]1CCCCNC1=O)Cc1ccc(Cl)c(Cl)c1 [DNK333]

— ChEMBL document CHEMBL1133863, “Dual neurokinin NK(1)/NK(2) antagonists: N-[(R,R)-(E)-1-arylmethyl-3-(2-oxo-azepan-3-yl)carbamoyl]allyl-N-methyl-3,5-bis(trifluoromethyl)benzamides and 3-[N'-3,5-bis(trifluoromethyl)benzoyl-N-arylmethyl-N'-methylhydrazino]-N-[(R)-2-oxo-azepan-3-yl]propionamides” (Bioorg Med Chem Lett, 2001)
